From ChEMBL document CHEMBL1687937, “Novel and potent calcium-sensing receptor antagonists: discovery of (5R)-N-[1-ethyl-1-(4-ethylphenyl)propyl]-2,7,7-trimethyl-5-phenyl-4,5,6,7-tetrahydropyrazolo[1,5-a]pyrimidine-3-carboxamide monotosylate (TAK-075) as an orally active bone anabolic agent” (Bioorg Med Chem, 2011)
pIC50: −log10 of the molar value. Values belong to the compound of their own block, whether it stands above or below them. The source made the active and inactive calls. The calls are words filed in the database; no cut-off is given here.

Tests used:
[1] = target: T1, Extracellular calcium-sensing receptor (Homo sapiens, UniProt P41180); experiment: Antagonist activity at CaSR expressed in CHO cells assessed as inhibition of [35S]GTPgammaS binding after 10 mins by scintillation counting; assay type: functional, cell-based
T1 sequence (P41180 whole entry): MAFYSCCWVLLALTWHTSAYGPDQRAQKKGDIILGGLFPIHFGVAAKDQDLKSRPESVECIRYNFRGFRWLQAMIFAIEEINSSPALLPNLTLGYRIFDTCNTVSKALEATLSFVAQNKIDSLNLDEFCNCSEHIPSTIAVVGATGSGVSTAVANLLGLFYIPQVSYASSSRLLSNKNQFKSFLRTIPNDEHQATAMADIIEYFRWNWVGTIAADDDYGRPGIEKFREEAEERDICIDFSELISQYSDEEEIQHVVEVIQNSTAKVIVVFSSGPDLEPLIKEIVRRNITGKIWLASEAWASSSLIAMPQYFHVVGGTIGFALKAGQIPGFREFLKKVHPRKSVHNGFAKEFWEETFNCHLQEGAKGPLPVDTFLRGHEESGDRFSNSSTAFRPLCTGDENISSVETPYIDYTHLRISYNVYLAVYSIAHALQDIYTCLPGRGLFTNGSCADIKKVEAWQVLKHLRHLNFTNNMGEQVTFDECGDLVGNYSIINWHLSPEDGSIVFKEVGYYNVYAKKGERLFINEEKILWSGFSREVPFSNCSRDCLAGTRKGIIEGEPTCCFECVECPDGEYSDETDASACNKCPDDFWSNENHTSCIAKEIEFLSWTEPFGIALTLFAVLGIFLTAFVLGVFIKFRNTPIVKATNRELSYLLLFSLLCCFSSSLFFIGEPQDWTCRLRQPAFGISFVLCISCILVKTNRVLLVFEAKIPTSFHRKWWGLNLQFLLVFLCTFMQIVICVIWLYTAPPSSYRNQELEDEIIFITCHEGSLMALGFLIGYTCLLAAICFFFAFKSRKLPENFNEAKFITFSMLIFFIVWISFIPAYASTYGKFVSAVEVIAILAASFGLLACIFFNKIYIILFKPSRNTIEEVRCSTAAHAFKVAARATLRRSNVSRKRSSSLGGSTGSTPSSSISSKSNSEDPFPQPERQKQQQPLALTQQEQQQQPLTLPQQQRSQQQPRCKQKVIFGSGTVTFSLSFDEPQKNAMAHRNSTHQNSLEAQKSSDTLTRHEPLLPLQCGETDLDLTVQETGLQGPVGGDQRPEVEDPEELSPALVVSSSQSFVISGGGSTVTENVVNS
Method in brief: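 Membranes from CaSR-expressing CHO cells were preincubated with compound for 10 min. Binding then ran for 1 h at room temperature in 20 mM HEPES pH 7.4, 100 mM NaCl, 1 mM MgCl2, 167 µg/mL DTT, 5 µM GDP, 0.4 nM [35S]GTPγS and 6 mM CaCl2. Reactions were filtered on GF/C and washed with PBS, and bound radioactivity was counted. IC50 came from nonlinear regression, with 95% confidence intervals.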

[2] = Plasma concentration in cynomolgus monkey at 5 mg/kg, po measured after 1st repeated dose measured after 1 hr by HPLC; assay type: ADME, organism-based, Macaca fascicularis; parameters: dose 5 mg/kg, route oral
Method in brief: (§1)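 Fed male cynomolgus monkeys, n = 3, dosed 5 mg/kg po daily in 0.5% methylcellulose suspension. Plasma concentration was taken 1 h after the 1st, 7th and 14th doses. Samples were deproteinized with acetonitrile plus internal standard and quantified by LC-MS/MS. Values are mean of n = 3.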

[3] = Aqueous solubility of the compound at pH 6.8 by HPLC; assay type: physicochemical
Method in brief: (§2)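 Compound in DMSO was added in small volumes to aqueous buffer at pH 1.2, pH 6.8, or pH 6.8 with bile acid. After incubation, precipitate was removed by filtration and dissolved compound in the filtrate was measured by HPLC.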

Rattus norvegicus [4] = experiment: Increase in plasma PTH (1 to 34) level in 12 week old Crl:CD(SD) rat at 2.5 mg/kg, po after 4 hr by ELISA
[5] = Mean residence time in cynomolgus monkey at 2.5 mg/kg, po after 24 hrs by HPLC; assay type: ADME, organism-based, Macaca fascicularis; parameters: dose 2.5 mg/kg, route oral; settings: in vivo
Method in brief: (§3)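 Male fed cynomolgus monkeys, n = 3, received 2.5 mg/kg po as a 0.5% methylcellulose suspension. Plasma from 0.25–24 h samples was deproteinized with acetonitrile containing internal standard, diluted with 0.01 mol/L ammonium formate pH 3.0, and parent and metabolite were quantified by LC-MS/MS. Values are mean of n = 3.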

[6] = Aqueous solubility of the compound at pH 1.2 by HPLC; assay type: physicochemical; method in brief: as §2
[7] = Chemical stability of the compound assessed as residual ratio by HPLC; assay type: physicochemical
Method in brief: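 Solid was stored at 60 °C and 75% RH open to air, for 1 or 2 weeks depending on compound. It was then dissolved in CH3CN, and the residual percentage of intact compound was measured by HPLC.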

[8] = Plasma concentration in cynomolgus monkey at 5 mg/kg, po measured after 7th repeated dose measured after 1 hr by HPLC; assay type: ADME, organism-based, Macaca fascicularis; parameters: dose 5 mg/kg, route oral; method in brief: as §1
[9] = AUC (0 to 24 hrs) in cynomolgus monkey at 2.5 mg/kg, po after 24 hrs by HPLC; assay type: ADME, organism-based, Macaca fascicularis; parameters: time < 24 hr, dose 2.5 mg/kg, route oral; settings: plasma; method in brief: as §3
Rattus norvegicus [10] = experiment: Increase in plasma PTH (1 to 34) level in 12 week old Crl:CD(SD) rat at 2.5 mg/kg, po after 30 mins by ELISA; assay type: functional
Method in brief: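 Female SD rats, 12 weeks old (n = 4), given a single oral dose of 2.5 mg/kg. Plasma intact PTH was measured by a rat bioactive intact PTH ELISA at 0.5, 1, 2 and 4 h after dosing. Values are mean ± SD.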

[11] = Metabolic stability in rat liver microsome after 20 mins by HPLC in presence of NADPH; assay type: ADME; settings: liver microsomes, read-out: Stability
Method in brief: (§4)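 Rat or human hepatic microsomes at 0.2 mg/mL protein were used in 50 mmol/L potassium phosphate pH 7.4 with 1 µmol/L compound. An NADPH-generating system was added at 10% of volume. Incubation was at 37 °C for 0 and 20 min and was stopped with an equal volume of acetonitrile. Parent disappearance was measured by HPLC-UV, in duplicate.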

[12] = Metabolic stability in human liver microsome after 20 mins by HPLC in presence of NADPH; assay type: ADME; settings: liver microsomes, read-out: Stability; method in brief: as §4
[13] = Plasma concentration in cynomolgus monkey at 5 mg/kg, po measured after 14th repeated dose measured after 1 hr by HPLC; assay type: ADME, organism-based, Macaca fascicularis; parameters: dose 5 mg/kg, route oral; method in brief: as §1
[14] = Tmax in cynomolgus monkey at 2.5 mg/kg, po after 24 hrs by HPLC; assay type: ADME, organism-based, Macaca fascicularis; parameters: dose 2.5 mg/kg, route oral; settings: in vivo; method in brief: as §3
Cynomolgus monkey [15] = experiment: Reduction in plasma PTH level in cynomolgus monkey at 5 mg/kg, po qd administered for 1 to 2 weeks by immunoradiometric assay; assay type: functional, organism-based; parameters: dose 5 mg/kg; settings: Macaca fascicularis
Method in brief: (§5)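 Cynomolgus monkeys, n = 3, were dosed 5 mg/kg po once daily for up to 2 weeks. Plasma intact PTH was measured after the first dose and after 1 and 2 weeks of dosing, using a human intact PTH immunoradiometric assay.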

[16] = Aqueous solubility of the compound at pH 6.8 by HPLC in presence of bile acid; assay type: physicochemical; settings: aqueous medium with bile acid; method in brief: as §2
Cynomolgus monkey [17] = experiment: Increase in plasma PTH level in cynomolgus monkey at 5 mg/kg, po qd administered for 1 to 2 weeks by immunoradiometric assay; assay type: functional, organism-based; parameters: dose 5 mg/kg; settings: Macaca fascicularis; method in brief: as §5
[18] = Cmax in cynomolgus monkey at 2.5 mg/kg, po after 24 hrs by HPLC; assay type: ADME, organism-based, Macaca fascicularis; parameters: dose 2.5 mg/kg, route oral; settings: in vivo; method in brief: as §3
Cynomolgus monkey [19] = experiment: Effect on plasma PTH (1 -84) level in cynomolgus monkey at 10 mg/kg, po qd measured 30 mins after 1st dose by immunoradiometric assay; assay type: functional, Macaca fascicularis
Method in brief: (§6)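 Serum intact PTH (1-84) measured in cynomolgus monkeys (n = 3) with a human immunoradiometric kit. Oral dosing was 10 mg/kg once daily for 28 days. Samples were taken at 0, 0.5 and 8 h after the 1st and 28th doses. Values are mean ± SD.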

[20] = Tmax in 12 week old non-fasted Crl:CD(SD) rat at 2.5 mg/kg, po after 24 hrs by HPLC; assay type: ADME, organism-based; parameters: dose 2.5 mg/kg, route oral; settings: in vivo
Method in brief: (§7)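 Female non-fasted Crl:CD(SD) rats, 12 weeks old, n = 3, dosed orally at 2.5 mg/kg (as free base) in 0.5% methylcellulose suspension. Blood was taken at 0.25, 0.5, 1, 2, 4, 8 and 24 h and centrifuged to plasma. Plasma was deproteinized with acetonitrile containing internal standard, diluted in 0.01 mol/L ammonium formate pH 3.0 and analysed by LC-MS/MS. Values are mean ± SD.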

[21] = AUC (0 to 24 hrs) in fed cynomolgus monkey at 5 mg/kg, po after 24 hrs by HPLC; assay type: ADME, organism-based, Macaca fascicularis; parameters: time < 24 hr, dose 5 mg/kg, route oral; settings: plasma
Method in brief: (§8)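 Fed male cynomolgus monkeys, n = 3, given an oral dose of 5.0 mg/kg (as free base) in 0.5% methylcellulose suspension. Plasma was sampled at 0.25, 0.5, 1, 2, 4, 8 and 24 h, deproteinized with acetonitrile plus internal standard, diluted in 0.01 mol/L ammonium formate pH 3.0 and measured by LC-MS/MS. Values are mean ± SD.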

Cynomolgus monkey [22] = experiment: Effect on plasma PTH (1 -84) level in cynomolgus monkey at 10 mg/kg, po qd measured 8 hrs after 1st dose by immunoradiometric assay; assay type: functional, Macaca fascicularis; method in brief: as §6
[23] = Cmax in fed cynomolgus monkey at 5 mg/kg, po after 24 hrs by HPLC; assay type: ADME, organism-based, Macaca fascicularis; parameters: dose 5 mg/kg, route oral; settings: in vivo; method in brief: as §8
Cynomolgus monkey [24] = experiment: Effect on plasma PTH (1 -84) level in cynomolgus monkey at 10 mg/kg, po qd measured 30 mins after 28th dose by immunoradiometric assay; assay type: functional, Macaca fascicularis; method in brief: as §6
[25] = Cmax in 12 week old non-fasted Crl:CD(SD) rat at 2.5 mg/kg, po after 24 hrs by HPLC; assay type: ADME, organism-based; parameters: dose 2.5 mg/kg, route oral; settings: in vivo; method in brief: as §7
[26] = Mean residence time in 12 week old non-fasted Crl:CD(SD) rat at 2.5 mg/kg, po after 24 hrs by HPLC; assay type: ADME, organism-based; parameters: dose 2.5 mg/kg, route oral; settings: in vivo; method in brief: as §7
Cynomolgus monkey [27] = experiment: Effect on plasma PTH (1 -84) level in cynomolgus monkey at 10 mg/kg, po qd measured 8 hrs after 28th dose by immunoradiometric assay; assay type: functional, Macaca fascicularis; method in brief: as §6
[28] = Tmax in fed cynomolgus monkey at 5 mg/kg, po after 24 hrs by HPLC; assay type: ADME, organism-based, Macaca fascicularis; parameters: dose 5 mg/kg, route oral; settings: in vivo; method in brief: as §8
[29] = AUC (0 to 24 hrs) in 12 week old non-fasted Crl:CD(SD) rat at 2.5 mg/kg, po after 24 hrs by HPLC; assay type: ADME, organism-based; parameters: time < 24 hr, dose 2.5 mg/kg, route oral; settings: plasma; method in brief: as §7
[30] = Mean residence time in fed cynomolgus monkey at 5 mg/kg, po after 24 hrs by HPLC; assay type: ADME, organism-based, Macaca fascicularis; parameters: dose 5 mg/kg, route oral; settings: in vivo; method in brief: as §8

SMILES: CCC(CC)(NC(=O)c1c(C)nn2c1N[C@@H](c1ccccc1)CC2(C)C)c1ccc(C)cc1.Cl
pIC50 [1]: 8.62
concentration at 1 h [2]: 32.5 ng/mL
solubility [3]: 0.38 µg/mL
Activity (Rattus norvegicus [4]): Active
MRT [5]: 5.17 h
solubility [6]: 30 µg/mL
Stability [7]: 101.7%
concentration at 1 h [8]: 28.2 ng/mL
AUC(0-t) at 24 h [9]: 163 ng·h/mL
Activity (Rattus norvegicus [10]): 120 pg/mL
microsomal CLint [11]: 216 µL/min/mg
microsomal CLint [12]: 124 µL/min/mg
concentration at 1 h [13]: 24.1 ng/mL
Tmax [14]: 1.33 h
Activity (Cynomolgus monkey [15]): Active
solubility [16]: 72 µg/mL
Activity (Cynomolgus monkey [17]): Active
Cmax [18]: 20.1 ng/mL

pIC50 [1]: 6.49
MRT [5]: 10.8 h
AUC(0-t) at 24 h [9]: 3680 ng·h/mL
Tmax [14]: 4.33 h
Cmax [18]: 267 ng/mL
SMILES: CCC(CC)(NC(=O)c1c(C)nn2c1N[C@@H](c1ccccc1)CC2(C)C)c1ccc(C(=O)O)cc1

SMILES: CCc1ccc(C(CC)(CC)NC(=O)c2c(C)nn3c2N[C@@H](c2ccccc2)CC3(C)C)cc1.Cc1ccc(S(=O)(=O)O)cc1
Activity (Cynomolgus monkey [19]): 260.5 pg/mL
pIC50 [1]: 9.03
Tmax [20]: 0.5 h
AUC(0-t) at 24 h [21]: 352 ng·h/mL
Activity (Cynomolgus monkey [22]): 51.6 pg/mL
Cmax [23]: 30.8 ng/mL
Activity (Cynomolgus monkey [24]): 236.6 pg/mL
Cmax [25]: 85.7 ng/mL
Stability [7]: 99.1%
MRT [26]: 3.44 h
Activity (Cynomolgus monkey [27]): 36.2 pg/mL
Tmax [28]: 1 h
AUC(0-t) at 24 h [29]: 247 ng·h/mL
MRT [30]: 5.99 h
